In article PMC10250156 (Molecular Metabolism, 2023):

Assays:
[1] = Chiral HPLC analysis of zeaxanthin stereoisomers in tissues; type: in vivo; conditions: Isx^−/−/Bco2^−/− mice on 250 mg/kg 3R,3′R-zeaxanthin diet
[2] = Food intake and liver weight during zeaxanthin dietary intervention; type: in vivo; conditions: Bco2^−/− and Isx^−/−/Bco2^−/− mice, 0, 50, 250 mg/kg diet
How it was run: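 Male and female mice were placed on vitamin A-free diets after weaning at 4 weeks old, for 4 weeks. Zeaxanthin was given as water-soluble beadlets incorporated into the diet. Fresh diet was given weekly, and body weight was recorded then. Food consumption was the leftover food per cage divided by the number of mice in the cage. At study end, mice were anaesthetised and livers dissected and weighed.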

[3] = HPLC analysis of zeaxanthin content in fecal matter during dietary intervention; type: in vivo, mice; conditions: 50 mg/kg zeaxanthin supplementation, 28 days
How it was run: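 Mice were fed vitamin A-free diets starting at weaning. Feces were collected on days 0, 1, 2, 4, 7, 14, 21 and 28 of the 28-day intervention. Carotenoids were extracted from about 25 mg feces under dim red light (<600 nm). Zeaxanthin was quantified by HPLC.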

[4] = tested on: albino Isx^−/−/Bco2^−/− mice; assay: Electroretinography; type: in vivo; conditions: 250 mg/kg versus 0 mg/kg, 4 weeks
[5] = type: in vivo, mice
How it was run: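 Male and female mice were fed vitamin A-free diets for 4 weeks from weaning; the WT cohort received the 250 mg/kg diet. Tissues were weighed and snap-frozen at -80 °C. Carotenoids were extracted under dim red light from about 25 mg of intestinal segments, liver or eWAT, 100 uL serum, or one whole eye. Analysis was normal-phase silica HPLC with diode-array detection. Data are means ± SD, n=5 (eWAT: 3 females, 2 males); two-way ANOVA.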

[6] = tested on: albino Isx^−/−/Bco2^−/− mice; assay: Optical coherence tomography; type: in vivo; conditions: 250 mg/kg versus 0 mg/kg, 4 weeks
[7] = Light exposure experiment: zeaxanthin metabolites in eye and liver by HPLC; type: in vivo; conditions: albino Isx^−/−/Bco2^−/− mice, 250 mg/kg zeaxanthin, 4 weeks
How it was run: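 Albino mice were fed the 250 mg/kg or control diet for 4 weeks after weaning. Three groups were used: 24 h/day darkness (DC), a 12/12 h light/dark cycle (L/DC), or L/DC plus twice-weekly light stress from week 2 (LS). For light stress, mice were dark-adapted overnight, pupils were dilated with 1% tropicamide, and mice received 85,000 lux white light for 2 min. Whole eye and liver carotenoids were then quantified by HPLC.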

[8] = tested on: albino Isx^−/−/Bco2^−/− mice; assay: Skin colour phenotype of supplemented albino mice; type: in vivo; conditions: 250 mg/kg zeaxanthin, 4 weeks, hypercarotenemia
How it was run: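 Albino mice were fed a vitamin A-free diet containing 250 mg/kg zeaxanthin or no zeaxanthin (control) for 4 weeks, starting immediately after weaning. Skin colour of the ears, eyelids and nostrils was inspected and photographed.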

CC1=C(/C=C/C(C)=C/C=C/C(C)=C/C=C/C=C(C)/C=C/C=C(C)/C=C/C2=C(C)C[C@H](O)CC2(C)C)C(C)(C)C[C@H](O)C1 [3R, 3′S-zeaxanthin]
presence in the eyes by chiral HPLC [1]: no peak with a retention time of 3R, 3′S-zeaxanthin was detected

CC1=C(/C=C/C(C)=C/C=C/C(C)=C/C=C/C=C(C)/C=C/C=C(C)/C=C/C2=C(C)C[C@@H](O)CC2(C)C)C(C)(C)C[C@H](O)C1 [zeaxanthin, 3R,3′R-zeaxanthin]
effect on food intake [2]: did not affect food intake
liver weight between dietary groups ([2]; 4 weeks): no significant difference in liver weight
fecal zeaxanthin excretion, Isx^−/−/Bco2^−/− versus Bco2^−/− mice [3]: excreted less zeaxanthin
ERG responses under photopic and scotopic conditions [4]: normal responses
form of zeaxanthin detectable in liver ([5]; 50 mg zeaxanthin diet, Bco2^−/− and Isx^−/−/Bco2^−/− mice, 4 weeks): only the oxidized form of zeaxanthin became detectable
total zeaxanthin in eWAT, Isx^−/−/Bco2^−/− versus Bco2^−/− mice ([5]; 50 mg/kg or 250 mg/kg diet, 4 weeks): significantly higher amounts
concentration of carotenoids in eWAT and eyes compared with kidney and serum ([5]; 50 mg/kg zeaxanthin, Bco2^−/− and Isx^−/−/Bco2^−/− mice): two-fold higher
amount of zeaxanthin in jejunum relative to other parts of the intestine ([5]; WT mice, 250 mg/kg diet, 4 weeks, major metabolite parent compound): highest amount
OCT: retinal morphology, supplemented versus non-supplemented mice [6]: no differences in the stratification of the retinal layers
total zeaxanthin or its oxidized form in liver between light treatment groups [7]: no light-dependent increase
ocular levels between different light groups ([7]; DC, L/DC, LS): remained relatively constant
skin phenotype (ears, eyelids, nostrils) [8]: yellow skin color phenotype

CC1=CC(=O)CC(C)(C)C1/C=C/C(C)=C/C=C/C(C)=C/C=C/C=C(C)/C=C/C=C(C)/C=C/C1C(C)=CC(=O)CC1(C)C (centres unmarked) [oxidized zeaxanthin, ε,ε-carotene 3, 3′-dione]
concentration in the eyes of L/DC and LS groups compared to DC group [7]: increased
